Experiment [1] is described as follows: hit retest on RPL19A-GFP reporter strain – cell-based, S. cerevisiae, flow cytometry, cherry picks, mother/daughter gates, confirmation (AID 2270;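 active = GFP response below 50% of the DMSO control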). As to conditions: 3 h, at 10 µM, stronger effect = lower value, 100 = same GFP as DMSO wells.
Experiment [2] in a line: yeast TOR pathway reporter LAP4-GFP change – cell-based, cherry picks, flow cytometry, mother/daughter gates, confirmation (AID 2271;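 active = GFP response above 150% of the DMSO control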;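 also: ratio of sample to DMSO plate mean so 100% equals DMSO level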). As to conditions: S. cerevisiae LAP4-GFP strain, 3 h, at 10 µM, stronger effect = higher value, 100 means same as DMSO control. A digest of the protocol: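 Measured by: GFP by flow cytometry. Test system: GFP-fusion yeast strain. Input: yeast cells seeded at OD600 of 0.2. Timing: 30 °C, 3 h compound incubation, rotating. Buffer or medium: synthetic complete medium for yeast. Benchmarks: DMSO-only negative wells, rapamycin 400 ng/mL positive wells. Compound: 10 µM single dose.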

A short description of experiment [3]: TOR pathway reporter MEP2-GFP, retest of hits – S. cerevisiae, flow cytometry GFP, cherry picks, confirmation (AID 2272;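 active = GFP response above 150% of the DMSO control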;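 also: ratio of well signal to plate DMSO mean so 100% equals DMSO level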). As to conditions: S. cerevisiae MEP2-GFP strain, 3 h, at 10 µM, stronger effect = higher value.
Experiment [4] can be described thus: yeast AGP1-GFP fluorescence change, single-dose – cell-based, flow cytometry, S. cerevisiae, cherry picks, confirmation (AID 2273).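 Also: median GFP channel fluorescence over the whole cell population gate.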 As to conditions: S. cerevisiae AGP1-GFP strain, 3 h, at 10 µM.
Experiment [5] in a line: TOR pathway CIT2 reporter hit retest – S. cerevisiae, GFP fusion, cherry picks, mother/daughter gates, confirmation (AID 2274). As to conditions: S. cerevisiae CIT2-GFP strain, flow cytometry, 3 h, at 10 µM, stronger effect = higher value.
Setting [6] is: measured here: daughter cell gate.
Where [7] appears, read: measured here: mother cell gate.
Where [8] appears, read: measured here: daughter cell gate response.
The mark [9] stands for this setting: measured here: mother cell gate response.

Activity calls are given as the source filed them.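 The calls were made as follows, unless noted: active = GFP response above 150% of the DMSO level; inconclusive = fewer than 70 events counted for a yeast strain; inactive = the rest.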

On to `COc1cc(NC(=O)c2cccc(C)c2)ccc1NC(=O)c1cc2ccccc2o1`, for which the GFP response vs DMSO in experiment [1] is 102% (inactive); in experiment [1] (setting [6]) it was 103%; in experiment [1] (setting [7]), 102%; in experiment [3] it was 99% (inactive). Also, the GFP response relative to DMSO in experiment [2] was 103% (inactive); in experiment [2] (setting [8]) it was 102%; in experiment [2] (setting [9]), 103%. Also, the GFP response, % of DMSO in experiment [4] was 104% (inactive); in experiment [5] it was 103% (inactive); in experiment [5] (setting [6]), 106%; in experiment [5] (setting [7]), 103%.
With `Clc1ccccc1N=C1NN=C(c2cccs2)CS1`, the GFP response vs DMSO in experiment [1] is 96.8% (inactive); in experiment [1] (setting [6]) it was 93.4%; in experiment [1] (setting [7]) it was 95.7%; in experiment [3], 90.5% (inactive). The GFP response relative to DMSO in experiment [2] is 108% (inactive); in experiment [2] (setting [8]) it was 106%; in experiment [2] (setting [9]), 113%. Moreover, the GFP response, % of DMSO in experiment [4] is 98.8% (inactive); in experiment [5], 90.1% (inactive); in experiment [5] (setting [6]) it was 88.4%; in experiment [5] (setting [7]), 89.5%.
`O=C(O)CSC1CC(=O)N(c2ccc(Cl)c(Cl)c2)C1=O` (stereo unspecified): the GFP response vs DMSO is 97.8% (inactive) in experiment [1], 97.8% in experiment [1] (setting [6]), 97.5% in experiment [1] (setting [7]) and 101% (inactive) in experiment [3]. Also, the results for the GFP response relative to DMSO in experiment [2], in experiment [2] (setting [8]) and in experiment [2] (setting [9]) were 108% (inactive), 113% and 107%, respectively. In addition, the GFP response, % of DMSO is 101% (inactive) in experiment [4], 100% (inactive) in experiment [5], 99.3% in experiment [5] (setting [6]) and 100% in experiment [5] (setting [7]).
Regarding `COc1ccc(-c2csc(NC(=O)CSc3nc(C)nc4sc(C(=O)O)c(C)c34)n2)cc1`, the GFP response vs DMSO was 100% (inactive) in experiment [1], 99% in experiment [1] (setting [6]), 100% in experiment [1] (setting [7]) and 102% (inactive) in experiment [3]. Further, the values for the GFP response relative to DMSO in experiment [2], in experiment [2] (setting [8]) and in experiment [2] (setting [9]) were 85.4% (inactive), 87.9% and 89%, respectively. In addition, the GFP response, % of DMSO was 104% (inactive) in experiment [4], 102% (inactive) in experiment [5], 99.7% in experiment [5] (setting [6]) and 103% in experiment [5] (setting [7]).
On to `CCOc1cc(/C=N/Nc2nc(C)cc(=O)[nH]2)ccc1O`, for which the GFP response vs DMSO in experiment [1] was 102% (inactive); in experiment [1] (setting [6]), 102%; in experiment [1] (setting [7]), 100%; in experiment [3], 104% (inactive). For the same molecule, the GFP response relative to DMSO in experiment [2] is 89% (inactive); in experiment [2] (setting [8]) it was 87.9%; in experiment [2] (setting [9]), 90.1%. Further, the GFP response, % of DMSO was 100% (inactive) in experiment [4], 106% (inactive) in experiment [5], 106% in experiment [5] (setting [6]) and 103% in experiment [5] (setting [7]).
`COc1ccc(/C=C/C(=O)c2ccc(Cl)cc2)c(OC)c1`: the GFP response vs DMSO in experiment [1] is 97.6% (inactive); in experiment [1] (setting [6]), 98.9%; in experiment [1] (setting [7]) it was 96.1%; in experiment [3] it was 100% (inactive). For the same molecule, the GFP response relative to DMSO in experiment [2] is 104% (inactive); in experiment [2] (setting [8]) it was 102%; in experiment [2] (setting [9]) it was 106%. In addition, the GFP response, % of DMSO was 90.2% (inactive) in experiment [4], 99.7% (inactive) in experiment [5], 99.1% in experiment [5] (setting [6]) and 97.3% in experiment [5] (setting [7]).
As to `O=C(Nc1nccs1)C1CCCN1S(=O)(=O)c1ccc(F)cc1` (stereo unspecified), the GFP response vs DMSO in experiment [1] was 98.8% (inactive); in experiment [1] (setting [6]) it was 99.8%; in experiment [1] (setting [7]), 100%; in experiment [3], 100% (inactive). The results for the GFP response relative to DMSO in experiment [2], in experiment [2] (setting [8]) and in experiment [2] (setting [9]) were 96.2% (inactive), 100% and 95.2%, respectively. Also, the GFP response, % of DMSO in experiment [4] was 100% (inactive); in experiment [5] it was 110% (inactive); in experiment [5] (setting [6]) it was 103%; in experiment [5] (setting [7]), 114%.
For `COc1ccc(/C=C2/C(=O)ON=C2c2ccccc2)cc1OC`, the GFP response vs DMSO was 102% (inactive) in experiment [1], 107% in experiment [1] (setting [6]), 99.2% in experiment [1] (setting [7]) and 102% (inactive) in experiment [3]. Besides, the GFP response relative to DMSO in experiment [2] is 101% (inactive); in experiment [2] (setting [8]), 102%; in experiment [2] (setting [9]), 99.5%. Besides, the GFP response, % of DMSO in experiment [4] was 101% (inactive); in experiment [5], 102% (inactive); in experiment [5] (setting [6]), 106%; in experiment [5] (setting [7]), 95.6%.
Regarding `Cc1c(N2C(=O)/C(=C\c3ccccc3O)SC2=S)c(=O)n(-c2ccccc2)n1C`, the GFP response vs DMSO in experiment [1] is 101% (inactive); in experiment [1] (setting [6]) it was 96%; in experiment [1] (setting [7]), 98.3%; in experiment [3] it was 102% (inactive). The GFP response relative to DMSO in experiment [2] is 134% (inactive); in experiment [2] (setting [8]) it was 130%; in experiment [2] (setting [9]), 137%. For the same molecule, the GFP response, % of DMSO in experiment [4] was 93.2% (inactive); in experiment [5], 105% (inactive); in experiment [5] (setting [6]), 109%; in experiment [5] (setting [7]) it was 95.6%.
For the molecule `Cc1c(O)ccc(/C=N/Nc2nc(-c3cccnc3)nc3ccccc23)c1O`, the GFP response vs DMSO in experiment [1] is 97.4% (inactive); in experiment [1] (setting [6]), 95.9%; in experiment [1] (setting [7]) it was 98.5%; in experiment [3], 102% (inactive). Moreover, the GFP response relative to DMSO in experiment [2] was 97.4% (inactive); in experiment [2] (setting [8]), 92.5%; in experiment [2] (setting [9]) it was 103%. Besides, the GFP response, % of DMSO is 93.9% (inactive) in experiment [4], 99.1% (inactive) in experiment [5], 96.5% in experiment [5] (setting [6]) and 98.7% in experiment [5] (setting [7]).
As to `Cc1cccn2c(=O)c(/C=C(\C#N)C(=O)NC3CCS(=O)(=O)C3)c(N3CC(C)OC(C)C3)nc12` (stereo unspecified), the GFP response vs DMSO in experiment [1] is 97.8% (inactive); in experiment [1] (setting [6]), 99.4%; in experiment [1] (setting [7]) it was 99.7%; in experiment [3], 100% (inactive). Further, the GFP response relative to DMSO is 92.8% (inactive) in experiment [2], 96% in experiment [2] (setting [8]) and 92.9% in experiment [2] (setting [9]). For the same molecule, the GFP response, % of DMSO in experiment [4] was 104% (inactive); in experiment [5], 99.7% (inactive); in experiment [5] (setting [6]) it was 103%; in experiment [5] (setting [7]) it was 99.7%.
On to `O=C(O)c1ccccc1C(=O)N1CCN(c2ccccc2)CC1`, for which the GFP response vs DMSO is 99.2% (inactive) in experiment [1], 99.9% in experiment [1] (setting [6]), 99.7% in experiment [1] (setting [7]) and 98.3% (inactive) in experiment [3]. The GFP response relative to DMSO in experiment [2] was 96.7% (inactive); in experiment [2] (setting [8]) it was 96%; in experiment [2] (setting [9]) it was 96.1%. Also, the GFP response, % of DMSO in experiment [4] was 101% (inactive); in experiment [5], 103% (inactive); in experiment [5] (setting [6]) it was 105%; in experiment [5] (setting [7]), 102%.
Take `Cc1noc(/C=C/c2ccccn2)c1[N+](=O)[O-]`: the GFP response vs DMSO in experiment [1] was 95.6% (inactive); in experiment [1] (setting [6]), 96.1%; in experiment [1] (setting [7]), 90.8%; in experiment [3], 99% (inactive). Moreover, the GFP response relative to DMSO in experiment [2] is 139% (inactive); in experiment [2] (setting [8]), 132%; in experiment [2] (setting [9]), 142%. Further, the GFP response, % of DMSO in experiment [4] is 96.7% (inactive); in experiment [5], 90.1% (inactive); in experiment [5] (setting [6]), 97.4%; in experiment [5] (setting [7]) it was 84.6%.
For the molecule `COc1cccc(NC(=O)c2ccc3c(c2)CCCC3)c1`, the GFP response vs DMSO in experiment [1] was 101% (inactive); in experiment [1] (setting [6]), 98.4%; in experiment [1] (setting [7]), 102%; in experiment [3] it was 97.8% (inactive). The GFP response relative to DMSO is 96.2% (inactive) in experiment [2], 97.2% in experiment [2] (setting [8]) and 99.3% in experiment [2] (setting [9]). Besides, the GFP response, % of DMSO in experiment [4] is 90.6% (inactive); in experiment [5], 103% (inactive); in experiment [5] (setting [6]), 101%; in experiment [5] (setting [7]) it was 102%.
As for `COc1cc(NC(=O)c2ccc(F)cc2)ccc1NC(=O)c1cc2ccccc2o1`, the GFP response vs DMSO in experiment [1] was 98% (inactive); in experiment [1] (setting [6]) it was 99.1%; in experiment [1] (setting [7]), 94.3%; in experiment [3], 101% (inactive). The results for the GFP response relative to DMSO in experiment [2], in experiment [2] (setting [8]) and in experiment [2] (setting [9]) were 96.1% (inactive), 96.6% and 96.2%, respectively. The GFP response, % of DMSO in experiment [4] is 102% (inactive); in experiment [5], 94.7% (inactive); in experiment [5] (setting [6]) it was 96.8%; in experiment [5] (setting [7]) it was 94.7%.
With `CS(=O)(=O)N1N=C(c2ccco2)CC1c1ccc(Cl)cc1` (stereo unspecified), the GFP response vs DMSO in experiment [1] is 101% (inactive); in experiment [1] (setting [6]), 102%; in experiment [1] (setting [7]), 101%; in experiment [3], 104% (inactive). The GFP response relative to DMSO in experiment [2] was 96.5% (inactive); in experiment [2] (setting [8]), 97.9%; in experiment [2] (setting [9]) it was 94.6%. For the same molecule, the GFP response, % of DMSO was 101% (inactive) in experiment [4], 101% (inactive) in experiment [5], 100% in experiment [5] (setting [6]) and 100% in experiment [5] (setting [7]).

For the origin of these results see PubChem BioAssay.
